Data published in ChEMBL document CHEMBL1275278, “Synthesis and pharmacological evaluation of clubbed isopropylthiazole derived triazolothiadiazoles, triazolothiadiazines and mannich bases as potential antimicrobial and antitubercular agents” (Eur J Med Chem, 2010).
In brackets after ≈: the same amount, converted by molar mass.

Tests used:
Format in all cases: functional
Pseudomonas aeruginosa = test: Antibacterial activity against Pseudomonas aeruginosa ATCC 10145 after 24 hrs by broth microdilution method; conditions: ATCC 10145, 24 h
Procedure, shortened: (§1)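 Broth dilution in Mueller-Hinton broth. Tubes inoculated at 10⁵ cfu/mL and incubated 37 °C for 24 h. MIC taken as lowest concentration completely inhibiting growth. Media and media-plus-DMSO growth controls; ciprofloxacin and norfloxacin as reference standards.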

Aspergillus niger = test: Antifungal activity against Aspergillus niger ATCC 6275 after 24 hrs by broth microdilution method; conditions: ATCC 6275, 24 h
Escherichia coli = test: Antibacterial activity against Escherichia coli ATCC 10536 after 24 hrs by broth microdilution method; conditions: ATCC 10536, 24 h; procedure, shortened: as §1
Saccharomyces cerevisiae = test: Antifungal activity against Saccharomyces cerevisiae ATCC 9763 after 24 hrs by broth microdilution method; conditions: ATCC 9763, 24 h
Bacillus subtilis = test: Antibacterial activity against Bacillus subtilis ATCC 60511 after 24 hrs by broth microdilution method; conditions: ATCC 60511, 24 h; procedure, shortened: as §1
Klebsiella pneumoniae = test: Antibacterial activity against Klebsiella pneumoniae ATCC 10031 after 24 hrs by broth microdilution method; conditions: ATCC 10031, 24 h; procedure, shortened: as §1
Staphylococcus aureus = test: Antibacterial activity against Staphylococcus aureus ATCC 11632 after 24 hrs by broth microdilution method; conditions: ATCC 11632, 24 h; procedure, shortened: as §1
Enterococcus faecalis = test: Antibacterial activity against Streptococcus faecalis ATCC 14506 after 24 hrs by broth microdilution method; conditions: ATCC 14506, 24 h; procedure, shortened: as §1
Candida tropicalis = test: Antifungal activity against Candida tropicalis ATCC 1369 after 24 hrs by broth microdilution method; conditions: ATCC 1369, 24 h
[1] = tested on: Mycobacterium tuberculosis; test: Antimycobacterial activity against Mycobacterium tuberculosis H37Rv after 21 days by broth dilution assay; conditions: 504 h
Procedure, shortened: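 Frozen culture in Middlebrook 7H9 broth with 10% albumin-dextrose-catalase and 0.2% glycerol, thawed and diluted in broth to 10⁵ cfu/mL. Compounds dissolved in DMSO, twofold diluted in broth; final DMSO 1.3%. Tubes inoculated, incubated at 37 °C. Growth compared visually against drug-free and drug- and inoculum-free controls and isoniazid. MIC = lowest concentration inhibiting ≥99% of the starting bacterial population.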

SMILES | MIC (Pseudomonas aeruginosa) [µg/mL] | MIC (Aspergillus niger) [µg/mL] | MIC (Escherichia coli) [µg/mL] | MIC (Saccharomyces cerevisiae) [µg/mL] | MIC (Bacillus subtilis) [µg/mL] | MIC (Klebsiella pneumoniae) [µg/mL] | MIC (Staphylococcus aureus) [µg/mL] | MIC (Enterococcus faecalis) [µg/mL] | MIC (Candida tropicalis) [µg/mL] | MIC [1] [µg/mL]
CC(C)c1csc(-c2nnc3n2N=C(c2ccccc2)CS3)n1 | 62.5 (≈ 183 µM) | 62.5 (≈ 183 µM) | 125 (≈ 366 µM) | 62.5 (≈ 183 µM) | 62.5 (≈ 183 µM) | 125 (≈ 366 µM) | 125 (≈ 366 µM) | 125 (≈ 366 µM) | 125 (≈ 366 µM) | 125 (≈ 366 µM)
Cc1ccc(C2=Nn3c(nnc3-c3nc(C(C)C)cs3)SC2)cc1 | 8 (≈ 22.5 µM) | 31.2 (≈ 87.9 µM) | 8 (≈ 22.5 µM) | 62.5 (≈ 176 µM) | 31.2 (≈ 87.9 µM) | 8 (≈ 22.5 µM) | 16 (≈ 45 µM) | 31.2 (≈ 87.9 µM) | 31.2 (≈ 87.9 µM) | 16 (≈ 45 µM)
CC(C)c1csc(-c2nnc3n2N=C(c2ccc(O)cc2)CS3)n1 | 62.5 (≈ 175 µM) | 31.2 (≈ 87.4 µM) | 31.2 (≈ 87.4 µM) | 16 (≈ 44.8 µM) | 31.2 (≈ 87.4 µM) | 16 (≈ 44.8 µM) | 62.5 (≈ 175 µM) | 31.2 (≈ 87.4 µM) | 31.2 (≈ 87.4 µM) | 125 (≈ 350 µM)
CC(C)c1csc(-c2nnc3n2N=C(c2ccc(Cl)cc2)CS3)n1 | 16 (≈ 42.6 µM) | 31.2 (≈ 83.1 µM) | 125 (≈ 333 µM) | 16 (≈ 42.6 µM) | 8 (≈ 21.3 µM) | 16 (≈ 42.6 µM) | 125 (≈ 333 µM) | 8 (≈ 21.3 µM) | 62.5 (≈ 166 µM) | 16 (≈ 42.6 µM)
CC(C)c1csc(-c2nnc3n2N=C(c2ccc([N+](=O)[O-])cc2)CS3)n1 | 125 (≈ 323 µM) | 62.5 (≈ 162 µM) | 16 (≈ 41.4 µM) | 16 (≈ 41.4 µM) | 16 (≈ 41.4 µM) | 31.2 (≈ 80.9 µM) | 125 (≈ 323 µM) | 125 (≈ 323 µM) | 31.2 (≈ 80.9 µM) | 31.2 (≈ 80.9 µM)
CC(C)c1csc(-c2nnc3n2N=C(c2ccc(Br)cc2)CS3)n1 | 62.5 (≈ 149 µM) | 125 (≈ 297 µM) | 31.2 (≈ 74.3 µM) | 62.5 (≈ 149 µM) | 31.2 (≈ 74.3 µM) | 16 (≈ 38.1 µM) | 125 (≈ 297 µM) | 31.2 (≈ 74.3 µM) | 31.2 (≈ 74.3 µM) | 62.5 (≈ 149 µM)
CC(C)c1csc(-c2nnc3n2NC(c2ccccc2Cl)S3)n1 (stereo not given) | 62.5 (≈ 172 µM) | 31.2 (≈ 85.9 µM) | 62.5 (≈ 172 µM) | 125 (≈ 344 µM) | 125 (≈ 344 µM) | 31.2 (≈ 85.9 µM) | 31.2 (≈ 85.9 µM) | 31.2 (≈ 85.9 µM) | 16 (≈ 44 µM) | 62.5 (≈ 172 µM)
COc1ccc(C2Nn3c(nnc3-c3nc(C(C)C)cs3)S2)cc1 (stereo not given) | 62.5 (≈ 174 µM) | 125 (≈ 348 µM) | 125 (≈ 348 µM) | 62.5 (≈ 174 µM) | 62.5 (≈ 174 µM) | 250 (≈ 695 µM) | 31.2 (≈ 86.9 µM) | 16 (≈ 44.5 µM) | 125 (≈ 348 µM) | –
CC(C)c1csc(-c2nnc3n2NC(c2ccc(N(C)C)cc2)S3)n1 (stereo not given) | 62.5 (≈ 168 µM) | 31.2 (≈ 83.9 µM) | 62.5 (≈ 168 µM) | 31.2 (≈ 83.9 µM) | 62.5 (≈ 168 µM) | 125 (≈ 336 µM) | 16 (≈ 43 µM) | 31.2 (≈ 83.9 µM) | 31.2 (≈ 83.9 µM) | 4 (≈ 10.7 µM)
O=C(O)c1cn(C2CC2)c2cc(N3CCNCC3)c(F)cc2c1=O [CIPROFLOXACIN] | ≤ 5 | – | ≤ 1 | – | ≤ 1 | ≤ 1 | ≤ 5 | ≤ 5 | – | –
OC(Cn1cncn1)(Cn1cncn1)c1ccc(F)cc1F [FLUCONAZOLE] | – | ≤ 1 | – | ≤ 1 | – | – | – | – | ≤ 1 | –
NNC(=O)c1ccncc1 [ISONIAZID] | – | – | – | – | – | – | – | – | – | 0.25 (≈ 1.82 µM)
CCn1cc(C(=O)O)c(=O)c2cc(F)c(N3CCNCC3)cc21 [NORFLOXACIN] | ≤ 5 | – | ≤ 1 | – | ≤ 1 | ≤ 1 | ≤ 5 | ≤ 5 | – | –
